# Assay results published in ChEMBL document CHEMBL1255424, “Antistaphylococcal activity of ACHN-490 tested alone and in combination with other agents by time-kill assay” (2010).
# Columns and labels:
# Format in all cases: functional
# Staphylococcus aureus [1] = assay: Antibacterial activity against hospital-acquired methicillin-resistant Staphylococcus aureus isolate 1743 after 24 hrs by modified broth macrodilution method; conditions: isolate 1743, 24 h
# In short: (§1)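 MIC read after 24 h incubation by modified broth macrodilution, validated per CLSI recommendations, against recent clinical MRSA isolates (hospital- and community-acquired, hVISA, VISA, VRSA). Daptomycin tests ran in Mueller-Hinton broth with added calcium.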
# Staphylococcus aureus [2] = assay: Antibacterial activity against hospital-acquired methicillin-resistant Staphylococcus aureus isolate 1806 after 24 hrs by modified broth macrodilution method; conditions: isolate 1806, 24 h; in short: as §1
# Staphylococcus aureus [3] = assay: Antibacterial activity against vancomycin-intermediate Staphylococcus aureus isolate 1008 after 24 hrs by modified broth macrodilution method; conditions: isolate 1008, 24 h; in short: as §1
# Staphylococcus aureus [4] = assay: Antibacterial activity against vancomycin-intermediate Staphylococcus aureus isolate 770 after 24 hrs by modified broth macrodilution method; conditions: isolate 770, 24 h; in short: as §1
# Staphylococcus aureus [5] = assay: Antibacterial activity against community-acquired methicillin-resistant panton-valentine leukocidin-positive Staphylococcus aureus isolate 1469 after 24 hrs by modified broth macrodilution method; conditions: isolate 1469, 24 h; in short: as §1
# Staphylococcus aureus [6] = assay: Antibacterial activity against community-acquired methicillin-resistant panton-valentine leukocidin-positive Staphylococcus aureus isolate 1472 after 24 hrs by modified broth macrodilution method; conditions: isolate 1472, 24 h; in short: as §1
# Staphylococcus aureus [7] = assay: Antibacterial activity against vancomycin-intermediate Staphylococcus aureus isolate 1004 after 24 hrs by modified broth macrodilution method; conditions: isolate 1004, 24 h; in short: as §1
# Staphylococcus aureus [8] = assay: Antibacterial activity against vancomycin-intermediate Staphylococcus aureus isolate 1006 after 24 hrs by modified broth macrodilution method; conditions: isolate 1006, 24 h; in short: as §1
# Staphylococcus aureus [9] = assay: Antibacterial activity against vancomycin-resistant Staphylococcus aureus isolate 1264 after 24 hrs by modified broth macrodilution method; conditions: isolate 1264, 24 h; in short: as §1
# Staphylococcus aureus [10] = assay: Antibacterial activity against vancomycin-intermediate Staphylococcus aureus isolate 511 after 24 hrs by modified broth macrodilution method; conditions: isolate 511, 24 h; in short: as §1
# Staphylococcus aureus [11] = assay: Antibacterial activity against vancomycin-intermediate Staphylococcus aureus isolate 1007 after 24 hrs by modified broth macrodilution method; conditions: isolate 1007, 24 h; in short: as §1
# Staphylococcus aureus [12] = assay: Antibacterial activity against community-acquired methicillin-resistant panton-valentine leukocidin-positive Staphylococcus aureus isolate 593 after 24 hrs by modified broth macrodilution method; conditions: isolate 593, 24 h; in short: as §1
# Staphylococcus aureus [13] = assay: Antibacterial activity against vancomycin-intermediate Staphylococcus aureus isolate 1010 after 24 hrs by modified broth macrodilution method; conditions: isolate 1010, 24 h; in short: as §1
# Staphylococcus aureus [14] = assay: Antibacterial activity against vancomycin-intermediate Staphylococcus aureus isolate 555 after 24 hrs by modified broth macrodilution method; conditions: isolate 555, 24 h; in short: as §1
# Staphylococcus aureus [15] = assay: Antibacterial activity against community-acquired methicillin-resistant panton-valentine leukocidin-positive Staphylococcus aureus isolate 693 after 24 hrs by modified broth macrodilution method; conditions: isolate 693, 24 h; in short: as §1
# Staphylococcus aureus [16] = assay: Antibacterial activity against vancomycin-intermediate Staphylococcus aureus isolate 1017 after 24 hrs by modified broth macrodilution method; conditions: isolate 1017, 24 h; in short: as §1
# Staphylococcus aureus [17] = assay: Antibacterial activity against vancomycin-intermediate Staphylococcus aureus isolate 1003 after 24 hrs by modified broth macrodilution method; conditions: isolate 1003, 24 h; in short: as §1
# Staphylococcus aureus [18] = assay: Antibacterial activity against hospital-acquired methicillin-resistant Staphylococcus aureus isolate 1808 after 24 hrs by modified broth macrodilution method; conditions: isolate 1808, 24 h; in short: as §1
# Staphylococcus aureus [19] = assay: Antibacterial activity against hospital-acquired methicillin-resistant Staphylococcus aureus isolate 1867 after 24 hrs by modified broth macrodilution method; conditions: isolate 1867, 24 h; in short: as §1
# Staphylococcus aureus [20] = assay: Antibacterial activity against methicillin-resistant Staphylococcus aureus isolate 2003 after 24 hrs by modified broth macrodilution method; conditions: isolate 2003, 24 h; in short: as §1
# Staphylococcus aureus [21] = assay: Antibacterial activity against vancomycin-intermediate Staphylococcus aureus isolate 1009 after 24 hrs by modified broth macrodilution method; conditions: isolate 1009, 24 h; in short: as §1
# Staphylococcus aureus [22] = assay: Antibacterial activity against community-acquired methicillin-resistant panton-valentine leukocidin-positive Staphylococcus aureus isolate 1468 after 24 hrs by modified broth macrodilution method; conditions: isolate 1468, 24 h; in short: as §1
# Staphylococcus aureus [23] = assay: Antibacterial activity against vancomycin-susceptible Staphylococcus aureus after 24 hrs by modified broth macrodilution method
# In short: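 MICs determined in recent clinical MRSA isolates by a modified broth macrodilution method per CLSI recommendations, with 24 h incubation. Daptomycin tests used Mueller-Hinton broth supplemented with calcium. Value is the lowest inhibitory drug concentration.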
# Staphylococcus aureus [24] = assay: Antibacterial activity against community-acquired methicillin-resistant panton-valentine leukocidin-positive Staphylococcus aureus isolate 1471 after 24 hrs by modified broth macrodilution method; conditions: isolate 1471, 24 h; in short: as §1
# Staphylococcus aureus [25] = assay: Antibacterial activity against vancomycin-resistant Staphylococcus aureus after 24 hrs by modified broth macrodilution method; in short: as §1
# Staphylococcus aureus [26] = assay: Antibacterial activity against vancomycin-intermediate Staphylococcus aureus isolate 1014 after 24 hrs by modified broth macrodilution method; conditions: isolate 1014, 24 h; in short: as §1
# Staphylococcus aureus [27] = assay: Antibacterial activity against vancomycin-intermediate Staphylococcus aureus after 24 hrs by modified broth macrodilution method; in short: as §1
# Staphylococcus aureus [28] = assay: Antibacterial activity against vancomycin-intermediate Staphylococcus aureus isolate 1005 after 24 hrs by modified broth macrodilution method; conditions: isolate 1005, 24 h; in short: as §1
# Staphylococcus aureus [29] = assay: Antibacterial activity against vancomycin-resistant Staphylococcus aureus isolate 509 after 24 hrs by modified broth macrodilution method; conditions: isolate 509, 24 h; in short: as §1
# Staphylococcus aureus [30] = assay: Antibacterial activity against community-acquired methicillin-resistant panton-valentine leukocidin-positive Staphylococcus aureus isolate 815 after 24 hrs by modified broth macrodilution method; conditions: isolate 815, 24 h; in short: as §1
# Staphylococcus aureus [31] = assay: Antibacterial activity against community-acquired methicillin-resistant panton-valentine leukocidin-positive Staphylococcus aureus isolate 813 after 24 hrs by modified broth macrodilution method; conditions: isolate 813, 24 h; in short: as §1
# Staphylococcus aureus [32] = assay: Antibacterial activity against community-acquired methicillin-resistant panton-valentine leukocidin-negative Staphylococcus aureus isolate 1470 after 24 hrs by modified broth macrodilution method; conditions: isolate 1470, 24 h; in short: as §1
# Staphylococcus aureus [33] = assay: Antibacterial activity against hospital-acquired methicillin-resistant Staphylococcus aureus isolate 1851 after 24 hrs by modified broth macrodilution method; conditions: isolate 1851, 24 h; in short: as §1
# Staphylococcus aureus [34] = assay: Antibacterial activity against vancomycin-hetero-intermediate Staphylococcus aureus isolate 873 after 24 hrs by modified broth macrodilution method; conditions: isolate 873, 24 h; in short: as §1
# Staphylococcus aureus [35] = assay: Antibacterial activity against vancomycin-resistant Staphylococcus aureus isolate 557 after 24 hrs by modified broth macrodilution method; conditions: isolate 557, 24 h; in short: as §1
# Staphylococcus aureus [36] = assay: Antibacterial activity against hospital-acquired methicillin-resistant Staphylococcus aureus isolate 1838 after 24 hrs by modified broth macrodilution method; conditions: isolate 1838, 24 h; in short: as §1
# Staphylococcus aureus [37] = assay: Antibacterial activity against vancomycin-intermediate Staphylococcus aureus isolate 1015 after 24 hrs by modified broth macrodilution method; conditions: isolate 1015, 24 h; in short: as §1
# Staphylococcus aureus [38] = assay: Antibacterial activity against vancomycin-hetero-intermediate Staphylococcus aureus after 24 hrs by modified broth macrodilution method; in short: as §1
# Staphylococcus aureus [39] = assay: Antibacterial activity against community-acquired methicillin-resistant panton-valentine leukocidin-positive Staphylococcus aureus isolate 950 after 24 hrs by modified broth macrodilution method; conditions: isolate 950, 24 h; in short: as §1
# Staphylococcus aureus [40] = assay: Antibacterial activity against hospital-acquired methicillin-resistant Staphylococcus aureus isolate 1766 after 24 hrs by modified broth macrodilution method; conditions: isolate 1766, 24 h; in short: as §1
# Staphylococcus aureus [41] = assay: Antibacterial activity against hospital-acquired methicillin-resistant Staphylococcus aureus isolate 1751 after 24 hrs by modified broth macrodilution method; conditions: isolate 1751, 24 h; in short: as §1
# Staphylococcus aureus [42] = assay: Antibacterial activity against vancomycin-hetero-intermediate Staphylococcus aureus isolate 618 after 24 hrs by modified broth macrodilution method; conditions: isolate 618, 24 h; in short: as §1
# Staphylococcus aureus [43] = assay: Antibacterial activity against vancomycin-intermediate Staphylococcus aureus isolate 1011 after 24 hrs by modified broth macrodilution method; conditions: isolate 1011, 24 h; in short: as §1
# Staphylococcus aureus [44] = assay: Antibacterial activity against vancomycin-intermediate Staphylococcus aureus isolate 1287 after 24 hrs by modified broth macrodilution method; conditions: isolate 1287, 24 h; in short: as §1
# Staphylococcus aureus [45] = assay: Antibacterial activity against vancomycin-intermediate Staphylococcus aureus isolate 1013 after 24 hrs by modified broth macrodilution method; conditions: isolate 1013, 24 h; in short: as §1
# Staphylococcus aureus [46] = assay: Antibacterial activity against vancomycin-resistant Staphylococcus aureus isolate 1263 after 24 hrs by modified broth macrodilution method; conditions: isolate 1263, 24 h; in short: as §1
# Staphylococcus aureus [47] = assay: Antibacterial activity against vancomycin-resistant Staphylococcus aureus isolate 510 after 24 hrs by modified broth macrodilution method; conditions: isolate 510, 24 h; in short: as §1
# Staphylococcus aureus [48] = assay: Antibacterial activity against hospital-acquired methicillin-resistant Staphylococcus aureus isolate 1776 after 24 hrs by modified broth macrodilution method; conditions: isolate 1776, 24 h; in short: as §1
# Staphylococcus aureus [49] = assay: Antibacterial activity against vancomycin-intermediate Staphylococcus aureus isolate 1016 after 24 hrs by modified broth macrodilution method; conditions: isolate 1016, 24 h; in short: as §1
# Staphylococcus aureus [50] = assay: Antibacterial activity against vancomycin-intermediate Staphylococcus aureus isolate 1984 after 24 hrs by modified broth macrodilution method; conditions: isolate 1984, 24 h; in short: as §1
# Staphylococcus aureus [51] = assay: Antibacterial activity against vancomycin-intermediate Staphylococcus aureus isolate 1012 after 24 hrs by modified broth macrodilution method; conditions: isolate 1012, 24 h; in short: as §1
structure (smiles),measurement,setting,value
CN[C@@H]1[C@@H](O)[C@@](C)(O[C@@H]2[C@@H](O)[C@H](O[C@H]3OC(CNCCO)=CC[C@H]3N)[C@@H](N)C[C@H]2NC(=O)[C@H](O)CCN)OC[C@]1(C)O,MIC,Staphylococcus aureus [1],2 µg/mL
same,MIC,Staphylococcus aureus [2],2 µg/mL
same,MIC,Staphylococcus aureus [3],2 µg/mL
same,MIC,Staphylococcus aureus [4],2 µg/mL
same,MIC,Staphylococcus aureus [5],4 µg/mL
same,MIC,Staphylococcus aureus [6],2 µg/mL
same,MIC,Staphylococcus aureus [7],4 µg/mL
same,MIC,Staphylococcus aureus [8],4 µg/mL
same,MIC,Staphylococcus aureus [9],1 µg/mL
same,MIC,Staphylococcus aureus [10],2 µg/mL
same,MIC,Staphylococcus aureus [11],1 µg/mL
same,MIC,Staphylococcus aureus [12],4 µg/mL
same,MIC,Staphylococcus aureus [13],1 µg/mL
same,MIC,Staphylococcus aureus [14],4 µg/mL
same,MIC,Staphylococcus aureus [15],2 µg/mL
same,MIC,Staphylococcus aureus [16],2 µg/mL
same,MIC,Staphylococcus aureus [17],1 µg/mL
same,MIC,Staphylococcus aureus [18],2 µg/mL
same,MIC,Staphylococcus aureus [19],4 µg/mL
same,MIC,Staphylococcus aureus [20],8 µg/mL
same,MIC,Staphylococcus aureus [21],2 µg/mL
same,MIC,Staphylococcus aureus [22],4 µg/mL
same,MIC,Staphylococcus aureus [23],2 µg/mL
same,MIC,Staphylococcus aureus [24],4 µg/mL
same,MIC,Staphylococcus aureus [25],0.5 µg/mL
same,MIC,Staphylococcus aureus [26],2 µg/mL
same,MIC,Staphylococcus aureus [27],1 µg/mL
same,MIC,Staphylococcus aureus [28],2 µg/mL
same,MIC,Staphylococcus aureus [29],1 µg/mL
same,MIC,Staphylococcus aureus [30],4 µg/mL
same,MIC,Staphylococcus aureus [31],4 µg/mL
same,MIC,Staphylococcus aureus [32],2 µg/mL
same,MIC,Staphylococcus aureus [33],4 µg/mL
same,MIC,Staphylococcus aureus [34],1 µg/mL
same,MIC,Staphylococcus aureus [35],0.5 µg/mL
same,MIC,Staphylococcus aureus [36],2 µg/mL
same,MIC,Staphylococcus aureus [37],4 µg/mL
same,MIC,Staphylococcus aureus [38],1 µg/mL
same,MIC,Staphylococcus aureus [39],4 µg/mL
same,MIC,Staphylococcus aureus [40],2 µg/mL
same,MIC,Staphylococcus aureus [41],2 µg/mL
same,MIC,Staphylococcus aureus [42],1 µg/mL
same,MIC,Staphylococcus aureus [43],2 µg/mL
same,MIC,Staphylococcus aureus [44],4 µg/mL
same,MIC,Staphylococcus aureus [45],2 µg/mL
same,MIC,Staphylococcus aureus [46],2 µg/mL
same,MIC,Staphylococcus aureus [47],1 µg/mL
same,MIC,Staphylococcus aureus [48],4 µg/mL
same,MIC,Staphylococcus aureus [49],2 µg/mL
same,MIC,Staphylococcus aureus [50],4 µg/mL
same,MIC,Staphylococcus aureus [51],2 µg/mL
